Bioassay records deposited in PubChem by Broad Institute.
Wnt act: Wnt/beta-catenin pathway activators, primary screen, cell-based, plate reader, single point; actives 1.2% (n = 300,000); Wnt/beta-catenin reporter cell assay, activator; activation, % at 9.35 µM; AID 743398, 2014; in the data active means activation above about 30%, passing the limit was not always enough;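 further: 0% = neutral control wells and 100% = positive control wells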
HSF1 activator: HSF-1 activators, primary screen, NIH3T3-HGL cells, MG132 stress, luminescence, single point; NIH3T3-HGL HSF-1 luciferase reporter, 8 h; 100% = twice DMSO control signal; actives 1.7% (n = 300,000); activation, % at 9 µM;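 active means mean replicate activation of at least 50% with a set share of replicates each reaching 50%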;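 further: 0% = median of the neutral control wells and 100% = twice that signal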
SR-BI uptake up: activators of SR-BI mediated DiI-HDL uptake, primary screen, ldlA[mSR-BI] CHO cells, DiI fluorescence; actives 0.096% (n = 320,000); activation, % at 12.5 µM; AID 504775, 2011; 3 h; 100 = double the neutral-control signal;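 active means mean replicate activation of at least 60% and every replicate at or above 60%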;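 further: 0% = median plate neutral-control signal and 100% = twice that signal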
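Test system: SR-BI-overexpressing, LDLR-lacking CHO cells; Medium: Ham's F12 with 0.5% BSA, HEPES 25 mM, pH 7.4; Schedule: 3 h, 37 °C; Technique: bottom-read fluorescence, 550/595 nm.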
SR-BI HDL uptake: inhibitors of SR-BI mediated HDL lipid uptake, primary screen, ldlA[mSR-BI] cells, fluorescence, single point; Scavenger receptor class B member 1 (Mus musculus), Q61009; ldlA[mSR-BI] CHO cells, DiI-HDL uptake fluorescence, 3 h; inhibition, % at 12.5 µM; actives 0.96% (n = 320,000);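 active means mean replicate inhibition of at least 70% and a set share of replicates each scoring 70 or more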;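 further: 0% = median of neutral control wells and 100% = median of positive control wells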
Target sequence (Q61009 whole entry, looked up): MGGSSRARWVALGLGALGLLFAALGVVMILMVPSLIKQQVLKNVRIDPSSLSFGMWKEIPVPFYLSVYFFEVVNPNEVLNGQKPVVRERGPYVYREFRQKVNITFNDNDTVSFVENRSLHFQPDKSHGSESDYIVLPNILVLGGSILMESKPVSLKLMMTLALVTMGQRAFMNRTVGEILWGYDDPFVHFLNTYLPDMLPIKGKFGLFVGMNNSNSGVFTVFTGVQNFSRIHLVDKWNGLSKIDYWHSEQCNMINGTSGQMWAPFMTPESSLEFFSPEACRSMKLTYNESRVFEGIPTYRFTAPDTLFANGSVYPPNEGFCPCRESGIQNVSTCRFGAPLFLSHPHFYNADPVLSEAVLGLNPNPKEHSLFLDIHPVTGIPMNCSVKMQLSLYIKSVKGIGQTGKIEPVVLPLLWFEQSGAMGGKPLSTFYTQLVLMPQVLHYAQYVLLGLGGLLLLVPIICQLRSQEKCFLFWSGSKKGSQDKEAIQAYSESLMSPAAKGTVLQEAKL
MITF act: activators of MITF-driven TRPM1 promoter reporter, primary screen, cell-based, SK-MEL-5, luciferase, single point; SK-MEL-5 TRPM1-promoter luciferase, 24 h; % of positive control, neutral wells = 0; activation, % at 12.5 µM; actives 0.75% (n = 300,000);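 active means mean activation of at least 80% with every replicate also reaching 80%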;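 further: 0% = neutral control wells and 100% = parthenolide positive control wells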
* = called active by the depositor; x = no result shown. Rows were chosen to be rich in hits. Some 3.6% of all compounds tested hit in one or more screens of this group.

SMILES	Wnt act	HSF1 activator	SR-BI uptake up	SR-BI HDL uptake	MITF act
Cc1ccc(C(=O)Nc2ccc(N3CCCC3)cc2)c(C)c1	-2	-8	-84	84*	4
COC(=O)N/N=C/c1cc(Cl)c(OCc2ccc(F)cc2)c(OC)c1	x	-11	-34	34	0
Cc1ccc(C(=O)Nc2cccnc2Cl)cc1Cl	14	59*	-3	3	38
C[C@H](CO)N1C[C@H](C)[C@@H](CN(C)S(=O)(=O)c2ccc(F)cc2)OCc2cn(nn2)CCCC1=O	-1	x	x	x	x
CCN1CCN(c2ccc(NC(=O)c3ccco3)cc2Cl)CC1	15	12	x	x	63
CN(C)/C=C/C=C1C(=O)CCCC1=O	73*	2	-10	10	-3
O=[N+]([O-])c1ccc(Sc2nc3ccccc3[nH]2)c(Cl)c1	-1	x	x	x	x
Cc1ccc(C2(C)NC(=O)N(CC(=O)Nc3ccc(-c4nc5ccc(C)cc5s4)cc3)C2=O)cc1 (configuration not stated)	38*	-23	-48	48	59
Cc1ccccc1N1CCN(C2CCCN(C(=O)c3noc4c3CCCC4)C2)CC1 (configuration not stated)	-2	-7	-83	83*	-5
O=C(O)CC1=C(O)C(=O)N(c2ccccc2)C1c1ccc(Cl)cc1 (configuration not stated)	-1	-3	33	-33	-7
Cn1c(/C(C#N)=C(\O)c2ccc(Cl)s2)nc2ccccc21	30*	18	-1	1	18
O=c1c2ccccc2ncn1CCCOc1ccccc1[N+](=O)[O-]	22	6	10	-10	65
CC(C)(C)c1ccc(C(=O)NCCC(=O)Nc2cc(Cl)ccc2N2CCOCC2)cc1	-3	x	5	-5	4
O=[N+]([O-])c1ccccc1OCCCn1cnc2ccccc21	16	25	17	-17	104*
CC(C)(C)c1cc(-c2n[nH]c(=S)n2-c2ccccc2F)n[nH]1	34*	-11	18	-18	x
Cc1ccc(NC(=O)c2cccc(C(=O)Nc3ccc(C)c(C)c3)n2)cc1C	-1	8	-75	75*	16
Cc1cccnc1N=O	-2	x	x	x	x
CCOc1ccc(S(=O)(=O)c2ccc(C)cc2)c2c1no[n+]2[O-]	-5	x	x	x	x
COc1cc(C(O)c2nc(-c3csc4ccccc34)cs2)ccc1F (configuration not stated)	0	x	x	x	x
Cc1ccc(NC(=O)c2cc(C)no2)cc1	16	14	-18	18	58
CCCC(=O)N1CCC1(C)C(=O)Nc1ccc(OC(F)F)cc1 (configuration not stated)	-1	x	x	x	x
CCOc1cc(/C=C2\C(=O)N(Cc3ccc(C)cc3)C(C)=C2C(=O)OC)ccc1O	-2	77*	1	-1	x
CC1C(=O)N(Cc2cn(CCC3OCCO3)nn2)CCS(=O)(=O)N1Cc1ccc(-c2ccc(Cl)cc2)cc1 (configuration not stated)	1	x	x	x	x
CCOc1ccc(-c2nnc(SCC(=O)N3CCN(c4ccccc4)CC3)o2)cc1	-3	5	2	-2	-3
O=S1(=O)NC(=NCC(c2ccco2)N2CCCCC2)c2ccccc21 (configuration not stated)	2	85*	x	x	-4
SMILES	Wnt act	HSF1 activator	SR-BI uptake up	SR-BI HDL uptake	MITF act
O=C(Nc1ccc(NC(=O)c2ccco2)cc1)c1ccco1	9	41	-15	15	53
CCc1cccc(NC(=O)Nc2cccs2)c1	x	133*	-22	22	77
COc1ccc(/C=C2\SC(=O)N(CCNC(=O)C3CSC4(C)CCC(=O)N34)C2=O)cc1 (configuration not stated)	4	8	-1	1	26
N#Cc1ccccc1NC(=O)COc1ccc2c(c1)OCO2	18	88*	x	x	120*
COc1ccc(-c2csc(NC(=O)c3c(C)noc3C)n2)cc1	9	x	-44	44	33
c1ccc2[nH]c(CSc3nnc(-c4ccncc4)o3)nc2c1	-5	-48	23	-23	-17
COC(=O)c1sc2nc3c(cc2c1N)COC(C)(C)C3	x	40	170*	-170	67
